Data reported in the RNAGym collection of RNA variant scans (doi:10.1126/science.aae0568).
Variants at the floor of the assay were thinned out.

B1: tRNA (parent)
chain: GUUCCGUUGGCGUAAUGGUAACGCGUCUCCCUCCUAAGGAGAAGACUGCGGGUUCGAGUCCCGUACGGAACG

Variants of: B1
Assay: yeast fitness relative to wild type (ratio to wild type); higher = fitter; tRNA-Arg(CCU), competitive growth, 37 C, YPD
Method in brief: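 The tRNA-Arg(CCU) gene variants were made by chemical synthesis with a 3% per-site mutation rate at 69 sites and inserted at the native genomic locus of Saccharomyces cerevisiae. After pooling, the strains were competed in YPD at 37°C for 24 hours in six parallel replicates. Gene amplicons from the start population and each end population were read by 100-nucleotide paired-end sequencing, and Darwinian fitness relative to wild type was taken from genotype frequency changes. Genotypes needed ≥ 100 starting reads, and estimates < 0.5 were set to 0.5.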
With U19A G25C C33A A37G the yeast fitness was ≤ 0.5.
For U19A G25C C33A A37G G48A G68A, the yeast fitness was ≤ 0.5.
In the case of U19A G39A G63C, the yeast fitness is reported as ≤ 0.5.
For U19A G39C G63C, the yeast fitness was ≤ 0.5.
In the case of U19A G41C C55G C66G, the yeast fitness is reported as ≤ 0.5.
For U19A G44C, the yeast fitness was 0.971.
For U19A G44C G67C, the yeast fitness was 0.639.
For U19A G48A G50A C62A G63C, the yeast fitness was 0.591.
With U19A G48C the yeast fitness was 0.861.
For U19A G48C G67C, the yeast fitness was ≤ 0.5.
U19A G50A A57C showed a yeast fitness of 0.516.
With U19A G50A G68C the yeast fitness was ≤ 0.5.
U19A G50U showed a yeast fitness of 0.817.
In the case of U19A G51A, the yeast fitness is reported as 0.768.
With U19A G51C the yeast fitness was 0.636.
With U19A G52A the yeast fitness was 0.679.
In the case of U19A G63A, the yeast fitness is reported as 0.952.
In the case of U19A G67A, the yeast fitness is reported as 0.866.
Work on U19A G67A A70U yielded a yeast fitness of 0.691.
With U19A G68C the yeast fitness was 0.709.
In the case of U19A G68U, the yeast fitness is reported as 0.857.
Work on U19A U26A C66A yielded a yeast fitness of 0.585.
With U19A U26A U64A the yeast fitness was 0.553.
With U19A U26C C30A the yeast fitness was 0.639.
With U19A U28A A37U A42U the yeast fitness was ≤ 0.5.
For U19A U28C G39C, the yeast fitness was ≤ 0.5.
With U19A U28G A40C A42G A69C the yeast fitness was 0.561.
U19A U32C showed a yeast fitness of 0.848.
U19A U47A showed a yeast fitness of 0.837.
With U19A U47A G58C the yeast fitness was 0.602.
In the case of U19A U47C, the yeast fitness is reported as 0.925.
Variant U19A U47C C66U has a yeast fitness of 0.751.
U19A U47G G50A showed a yeast fitness of 0.55.
With U19A U53C the yeast fitness was 0.806.
In the case of U19A U59A C62A, the yeast fitness is reported as ≤ 0.5.
With U19A U59C C61A U64C the yeast fitness was ≤ 0.5.
Work on U19A U64C yielded a yeast fitness of 0.901.
For U19A U64G, the yeast fitness was 0.687.
Work on U19C yielded a yeast fitness of 0.972.
With U19C A20C A21U C55U A65U the yeast fitness was ≤ 0.5.
With U19C A20C A21U G56A A69C the yeast fitness was ≤ 0.5.
With U19C A20C C31A the yeast fitness was ≤ 0.5.
Variant U19C A20C C31G has a yeast fitness of 0.542.
With U19C A20C C31G C49G the yeast fitness was ≤ 0.5.
Variant U19C A20C C33U U35A C49A has a yeast fitness of 0.539.
With U19C A20G the yeast fitness was 0.964.
With U19C A20G G67A the yeast fitness was 0.76.
In the case of U19C A20U A43U, the yeast fitness is reported as 0.66.
Work on U19C A20U A57G yielded a yeast fitness of 0.695.
Work on U19C A20U A69U yielded a yeast fitness of 1.05.
U19C A20U A70U showed a yeast fitness of 0.794.
Variant U19C A20U C22U C27G has a yeast fitness of 0.532.
In the case of U19C A20U C22U C27G G39U, the yeast fitness is reported as ≤ 0.5.
In the case of U19C A20U C22U C27G G48C G51A, the yeast fitness is reported as ≤ 0.5.
For U19C A20U G56A, the yeast fitness was 0.724.
For U19C A20U G56C A57U, the yeast fitness was 0.562.
Variant U19C A20U G67U A69U has a yeast fitness of 0.53.
With U19C A21C C33U C61A A70C the yeast fitness was ≤ 0.5.
In the case of U19C A21C G39C C61U, the yeast fitness is reported as ≤ 0.5.
For U19C A21C G51A G58A, the yeast fitness was ≤ 0.5.
Variant U19C A21G has a yeast fitness of 0.906.
In the case of U19C A21G U26G G39C C46A A70C, the yeast fitness is reported as ≤ 0.5.
In the case of U19C A21U A43C C49U, the yeast fitness is reported as 0.547.
Work on U19C A21U C31U A42G A43U yielded a yeast fitness of 0.929.
With U19C A21U C49U the yeast fitness was 0.966.
For U19C A36C G39A C62G, the yeast fitness was ≤ 0.5.
In the case of U19C A36C G41C C66A, the yeast fitness is reported as ≤ 0.5.
In the case of U19C A36C G58C, the yeast fitness is reported as ≤ 0.5.
In the case of U19C A36G A43G C60U C62U A70C, the yeast fitness is reported as ≤ 0.5.
U19C A36U gave a yeast fitness of 0.566.
U19C A37C gave a yeast fitness of 0.658.
In the case of U19C A37C G63A, the yeast fitness is reported as ≤ 0.5.
U19C A37G gave a yeast fitness of 0.784.
With U19C A37G A65U the yeast fitness was 0.58.
With U19C A37G C49A the yeast fitness was ≤ 0.5.
Variant U19C A37G G44C G58A A65G has a yeast fitness of 0.63.
For U19C A37G G56C, the yeast fitness was ≤ 0.5.
U19C A37U showed a yeast fitness of 1.08.
U19C A40C gave a yeast fitness of 1.1.
In the case of U19C A40C A65U, the yeast fitness is reported as 0.605.
U19C A40C G50A gave a yeast fitness of 0.664.
Variant U19C A40C U53A has a yeast fitness of 0.532.
With U19C A40G the yeast fitness was 0.898.
Work on U19C A40U yielded a yeast fitness of 0.98.
For U19C A40U C55U A65G, the yeast fitness was ≤ 0.5.
U19C A42C gave a yeast fitness of 1.06.
With U19C A42G the yeast fitness was 0.774.
In the case of U19C A42U G68C, the yeast fitness is reported as ≤ 0.5.
U19C A43C gave a yeast fitness of 0.907.
For U19C A43G, the yeast fitness was 1.07.
In the case of U19C A43G A69U, the yeast fitness is reported as 1.05.
With U19C A43U the yeast fitness was 1.03.
U19C A43U A69U showed a yeast fitness of 1.09.
With U19C A43U C49U the yeast fitness was 0.698.
U19C A43U C49U C62U showed a yeast fitness of 0.573.
Work on U19C A45C yielded a yeast fitness of 0.861.
With U19C A45C C55U the yeast fitness was 0.518.
For U19C A45C G68C, the yeast fitness was ≤ 0.5.
U19C A45G showed a yeast fitness of 1.
For U19C A45U C46U A57U, the yeast fitness was ≤ 0.5.
With U19C A57C C61A the yeast fitness was ≤ 0.5.
Variant U19C A57G A70U has a yeast fitness of 0.601.
U19C A57G G58C gave a yeast fitness of 0.609.
Variant U19C A57U has a yeast fitness of 0.658.
Variant U19C A65C has a yeast fitness of 0.888.
In the case of U19C A65G G68U, the yeast fitness is reported as 0.583.
Variant U19C A65U G68A has a yeast fitness of 0.534.
In the case of U19C A69U, the yeast fitness is reported as 0.925.
U19C A70G gave a yeast fitness of 0.982.
U19C C22A U32A A37U A45C gave a yeast fitness of 0.505.
With U19C C22A U32A A37U A45U the yeast fitness was ≤ 0.5.
Variant U19C C22G A70U has a yeast fitness of 0.743.
Work on U19C C22G C24A yielded a yeast fitness of 0.72.
With U19C C22G C24A G39C A45C the yeast fitness was 0.916.
U19C C22G C24A G39C A45C U47C showed a yeast fitness of 0.721.
With U19C C22G C24A G39C A45U the yeast fitness was 0.572.
For U19C C22G G25C C33U G39C C62G, the yeast fitness was ≤ 0.5.
With U19C C22G G63C G68U the yeast fitness was ≤ 0.5.
Work on U19C C22U yielded a yeast fitness of 0.895.
In the case of U19C C22U C55A C66U, the yeast fitness is reported as ≤ 0.5.
For U19C C22U C55U C61G, the yeast fitness was ≤ 0.5.
With U19C C22U C61A A70G the yeast fitness was ≤ 0.5.
With U19C C22U G44C the yeast fitness was 0.551.
With U19C C22U G50A U64C the yeast fitness was ≤ 0.5.
U19C C22U G67A showed a yeast fitness of 0.772.
For U19C C24A, the yeast fitness was 0.601.
With U19C C24A G58A C66U the yeast fitness was ≤ 0.5.
U19C C24G gave a yeast fitness of 0.621.
For U19C C24G A36G A37U U47A, the yeast fitness was ≤ 0.5.
With U19C C24G A37U C46U U47A the yeast fitness was ≤ 0.5.
In the case of U19C C24G A37U G56A A65C, the yeast fitness is reported as ≤ 0.5.
For U19C C24G A37U U47A, the yeast fitness was 0.524.
In the case of U19C C24G A37U U47A A57G, the yeast fitness is reported as ≤ 0.5.
In the case of U19C C24G C33A, the yeast fitness is reported as ≤ 0.5.
With U19C C24G C34A the yeast fitness was ≤ 0.5.
With U19C C24G G39C the yeast fitness was ≤ 0.5.
In the case of U19C C24G G50C, the yeast fitness is reported as 0.768.
Work on U19C C24G U35A yielded a yeast fitness of 0.804.
For U19C C24G U35C A37U U47A, the yeast fitness was ≤ 0.5.
In the case of U19C C24U A40C, the yeast fitness is reported as 0.663.
In the case of U19C C24U A69C, the yeast fitness is reported as 0.789.
With U19C C24U C49A U54C C60G the yeast fitness was ≤ 0.5.
With U19C C24U C55U A57C the yeast fitness was ≤ 0.5.
In the case of U19C C24U C61U, the yeast fitness is reported as 0.787.
U19C C24U C66U gave a yeast fitness of 0.712.
In the case of U19C C24U G51A, the yeast fitness is reported as 0.66.
Variant U19C C24U U32C A37C A45G A57C has a yeast fitness of 0.638.
With U19C C24U U53A C62A C66U the yeast fitness was ≤ 0.5.
Variant U19C C27A C30G U54A G56A has a yeast fitness of 0.671.
For U19C C27A C31G U32C G39C, the yeast fitness was ≤ 0.5.
For U19C C27A G50C, the yeast fitness was 0.577.
U19C C27G showed a yeast fitness of 0.579.
For U19C C27G A65U G68U, the yeast fitness was ≤ 0.5.
In the case of U19C C27G C29A C33A A43C, the yeast fitness is reported as ≤ 0.5.
With U19C C27G C31G G39C A57C the yeast fitness was ≤ 0.5.
With U19C C27U the yeast fitness was 1.08.
Work on U19C C27U C29G C34A A42C A65G yielded a yeast fitness of 0.541.
For U19C C27U C29G C34A A42C A69C, the yeast fitness was ≤ 0.5.
For U19C C27U C33G C34G G44A G50A G52A, the yeast fitness was ≤ 0.5.
With U19C C27U C46A C62G A69U the yeast fitness was ≤ 0.5.
With U19C C29A A43C the yeast fitness was ≤ 0.5.
With U19C C29A U32G G58A A69G the yeast fitness was ≤ 0.5.
Variant U19C C29G A57G U59A G68U A70G has a yeast fitness of 0.55.
With U19C C29G C31A the yeast fitness was ≤ 0.5.
In the case of U19C C29G C33G G41C C66U, the yeast fitness is reported as ≤ 0.5.
With U19C C29G U47A the yeast fitness was ≤ 0.5.
Work on U19C C29U A42C A57G yielded a yeast fitness of 0.541.
